Converted amounts (≈) assume the structure as drawn. The source made the active and inactive calls. The calls are words filed in the database; no cut-off is given here.
Legend:
[1] = tested on: Saccharomyces cerevisiae; assay: Antifungal activity against Saccharomyces cerevisiae ATCC 9763 at 1 mg/ml after 72 hrs by agar-well diffusion assay; format: functional; conditions: for zone of inhibition at 1000 µg/mL: ATCC 9763, 72 h, read-out: IZ
Outline: (§1)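 Fungi and yeasts streaked on mycophil agar from broth culture diluted 1:10 in sterile water; 100 μl of compound at 1 mg/ml placed in 11 mm cork-borer wells; plates held at 30°. Inhibition zone width (mm) recorded at 48 and 72 h and coded – to ++++ (1–2, 3–6, 7–12, >13 mm); amphotericin B positive control.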

[2] = tested on: Candida albicans; assay: Antifungal activity against Candida albicans ATCC 10231 at 1 mg/ml after 48 hrs by agar-well diffusion assay; format: functional; conditions: ATCC 10231, 48 h, read-out: IZ; outline: as §1
[3] = tested on: Candida albicans; assay: Antifungal activity against Candida albicans ATCC 10231 at 1 mg/ml after 72 hrs by agar-well diffusion assay; format: functional; conditions: ATCC 10231, 72 h, read-out: IZ; outline: as §1
[4] = tested on: Aspergillus niger; assay: Antifungal activity against Aspergillus niger ATCC 16888 at 1 mg/ml after 48 hrs by agar-well diffusion assay; format: functional; outline: as §1
[5] = tested on: Aspergillus niger; assay: Antifungal activity against Aspergillus niger ATCC 16888 at 1 mg/ml after 72 hrs by agar-well diffusion assay; format: functional; outline: as §1
[6] = tested on: Trichophyton mentagrophytes; assay: Antifungal activity against Trichophyton mentagrophytes ATCC 9972 at 1 mg/ml after 48 hrs by agar-well diffusion assay; format: functional; conditions: for zone of inhibition at 1000 µg/mL: ATCC 9972, 48 h, read-out: IZ; outline: as §1
[7] = tested on: Trichophyton mentagrophytes; assay: Antifungal activity against Trichophyton mentagrophytes ATCC 9972 at 1 mg/ml after 72 hrs by agar-well diffusion assay; format: functional; conditions: for zone of inhibition at 1000 µg/mL: ATCC 9972, 72 h, read-out: IZ; outline: as §1
[8] = tested on: Trametes sanguinea; assay: Antifungal activity against Polyporus sanguineus ATCC 16422 at 1 mg/ml after 48 hrs by agar-well diffusion assay; format: functional; conditions: for zone of inhibition at 1000 µg/mL: ATCC 16422, 48 h, read-out: IZ; outline: as §1
[9] = tested on: Trametes sanguinea; assay: Antifungal activity against Polyporus sanguineus ATCC 16422 at 1 mg/ml after 72 hrs by agar-well diffusion assay; format: functional; conditions: for zone of inhibition at 1000 µg/mL: ATCC 16422, 72 h, read-out: IZ; outline: as §1
[10] = tested on: Helminthosporium; assay: Antifungal activity against Helminthosporium ATCC 4671 at 1 mg/ml after 48 hrs by agar-well diffusion assay; format: functional; conditions: for zone of inhibition at 1000 µg/mL: ATCC 4671, 48 h, read-out: IZ; outline: as §1
[11] = tested on: Helminthosporium; assay: Antifungal activity against Helminthosporium ATCC 4671 at 1 mg/ml after 72 hrs by agar-well diffusion assay; format: functional; conditions: for zone of inhibition at 1000 µg/mL: ATCC 4671, 72 h, read-out: IZ; outline: as §1
[12] = tested on: Bacillus subtilis; assay: Antibacterial activity against Bacillus subtilis ATCC 6633 after 24 hrs by twofold serial dilution method; format: functional; conditions: ATCC 6633, 24 h
[13] = tested on: Bacillus subtilis; assay: Antibacterial activity against Bacillus subtilis ATCC 6633 after 48 hrs by twofold serial dilution method; format: functional; conditions: ATCC 6633, 48 h
[14] = tested on: Trichophyton mentagrophytes; assay: Antifungal activity against Trichophyton mentagrophytes ATCC 9972 after 24 hrs by twofold serial dilution method; format: functional; conditions: ATCC 9972, 24 h
[15] = tested on: Trichophyton mentagrophytes; assay: Antifungal activity against Trichophyton mentagrophytes ATCC 9972 after 48 hrs by twofold serial dilution method; format: functional; conditions: ATCC 9972, 48 h
[16] = tested on: Bacillus subtilis; assay: Antibacterial activity against Bacillus subtilis ATCC 6633 at 1 mg/ml after 24 hrs by agar-well diffusion assay; format: functional; conditions: ATCC 6633, 24 h, read-out: IZ
Outline: (§2)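 Agar-well diffusion on eugon agar, bacteria streaked by quadrant method from broth culture diluted 1:10 in sterile water; 11 mm wells given 100 μl of compound at 1 mg/ml; 37° incubation. Zone width (mm) read at 24 and 48 h, coded –, + (1–2), ++ (3–6), +++ (7–12), ++++ (>13); streptomycin sulfate positive control.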

[17] = tested on: Bacillus subtilis; assay: Antibacterial activity against Bacillus subtilis ATCC 6633 at 1 mg/ml after 48 hrs by agar-well diffusion assay; format: functional; conditions: ATCC 6633, 48 h, read-out: IZ; outline: as §2
[18] = tested on: Escherichia coli; assay: Antibacterial activity against Escherichia coli ATCC 10536 at 1 mg/ml after 24 hrs by agar-well diffusion assay; format: functional; outline: as §2
[19] = tested on: Escherichia coli; assay: Antibacterial activity against Escherichia coli ATCC 10536 at 1 mg/ml after 48 hrs by agar-well diffusion assay; format: functional; outline: as §2
[20] = tested on: Staphylococcus aureus; assay: Antibacterial activity against Staphylococcus aureus ATCC 6538 at 1 mg/ml after 24 hrs by agar-well diffusion assay; format: functional; conditions: ATCC 6538, 24 h, read-out: IZ; outline: as §2
[21] = tested on: Staphylococcus aureus; assay: Antibacterial activity against Staphylococcus aureus ATCC 6538 at 1 mg/ml after 48 hrs by agar-well diffusion assay; format: functional; conditions: for zone of inhibition at 1000 µg/mL: ATCC 6538, 48 h, read-out: IZ; outline: as §2
[22] = tested on: Mycolicibacterium smegmatis; assay: Antibacterial activity against Mycobacterium smegmatis ATCC 607 at 1 mg/ml after 48 hrs by agar-well diffusion assay; format: functional; conditions: ATCC 607, 48 h, read-out: IZ
Outline: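 Quadrant-streaked eugon agar plates (broth culture diluted 1:10 in water) with 11 mm wells receiving 100 μl of 1 mg/ml compound, incubated at 37°; inhibition zone width in mm scored at 48 h and 72 h as –, +, ++, +++, ++++ (1–2, 3–6, 7–12, >13 mm); streptomycin sulfate control.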

[23] = tested on: Pseudomonas aeruginosa; assay: Antibacterial activity against Pseudomonas aeruginosa ATCC 15442 at 1 mg/ml after 24 hrs by agar-well diffusion assay; format: functional; outline: as §2
[24] = tested on: Pseudomonas aeruginosa; assay: Antibacterial activity against Pseudomonas aeruginosa ATCC 15442 at 1 mg/ml after 48 hrs by agar-well diffusion assay; format: functional; outline: as §2
[25] = tested on: Saccharomyces cerevisiae; assay: Antifungal activity against Saccharomyces cerevisiae ATCC 9763 at 1 mg/ml after 48 hrs by agar-well diffusion assay; format: functional; conditions: for zone of inhibition at 1000 µg/mL: ATCC 9763, 48 h, read-out: IZ; outline: as §1
[26] = tested on: Mycolicibacterium smegmatis; assay: Antibacterial activity against Mycobacterium smegmatis ATCC 607 at 1 mg/ml after 48 hrs by agar-well diffusion assay; conditions: ATCC 607, 48 h, read-out: IZ
[27] = tested on: Saccharomyces cerevisiae; assay: Antifungal activity against Saccharomyces cerevisiae ATCC 9763 after 24 hrs by twofold serial dilution method; format: functional; conditions: ATCC 9763, 24 h
[28] = tested on: Saccharomyces cerevisiae; assay: Antifungal activity against Saccharomyces cerevisiae ATCC 9763 after 48 hrs by twofold serial dilution method; format: functional; conditions: ATCC 9763, 48 h

| SMILES | inhibition zone (IZ) [1] | zone of inhibition at 1000 µg/mL [2] [mm] | zone of inhibition at 1000 µg/mL [3] [mm] | inhibition zone (IZ) [4] | inhibition zone (IZ) [5] | zone of inhibition at 1000 µg/mL [6] [mm] | zone of inhibition at 1000 µg/mL [7] [mm] | inhibition zone (IZ) [8] | inhibition zone (IZ) [9] | zone of inhibition at 1000 µg/mL [10] [mm] | zone of inhibition at 1000 µg/mL [11] [mm] | zone of inhibition at 1000 µg/mL [16] [mm] | zone of inhibition at 1000 µg/mL [17] [mm] | inhibition zone (IZ) [18] | inhibition zone (IZ) [19] | zone of inhibition at 1000 µg/mL [20] [mm] | zone of inhibition at 1000 µg/mL [22] [mm] | inhibition zone (IZ) [23] | inhibition zone (IZ) [24] | zone of inhibition at 1000 µg/mL [26] [mm] | other results |
| --- | --- | --- | --- | --- | --- | --- | --- | --- | --- | --- | --- | --- | --- | --- | --- | --- | --- | --- | --- | --- | --- |
| C[C@@H]1CC[C@@]2(C)C(C(=O)O)=CCC[C@@H]2[C@@]1(C)CCc1ccoc1 | inactive | 1 | 3 | inactive | inactive | 7 | 3 | inactive | inactive | 3 | 3 | 7 | 7 | inactive | inactive | 3 | 7 | inactive | inactive | 7 | MIC [12]: 0.78 µg/mL (≈ 2.46 µM); MIC [13]: 1.56 µg/mL (≈ 4.93 µM); MIC [14]: 25 µg/mL (≈ 79 µM); MIC [15]: 25 µg/mL (≈ 79 µM); zone of inhibition at 1000 µg/mL [21]: 3 mm; inhibition zone (IZ) [25]: inactive |
| C[C@@H]1[C@H](O)[C@@H](C)/C=C/C=C/C=C/C=C/C=C/C=C/C=C/[C@H](O[C@@H]2O[C@H](C)[C@@H](O)[C@H](N)[C@@H]2O)C[C@@H]2O[C@](O)(C[C@@H](O)C[C@@H](O)[C@H](O)CC[C@@H](O)C[C@@H](O)CC(=O)O[C@H]1C)C[C@H](O)[C@H]2C(=O)O [AMPHOTERICIN B] | – | 7 | 7 | – | – | 7 | 7 | – | – | > 12 | > 12 | – | – | – | – | – | – | – | – | – | zone of inhibition at 1000 µg/mL [1]: 7 mm; zone of inhibition at 1000 µg/mL ([4]; ATCC 16888, 48 h, read-out: IZ): 7 mm; zone of inhibition at 1000 µg/mL ([5]; ATCC 16888, 72 h, read-out: IZ): 7 mm; zone of inhibition at 1000 µg/mL [8]: > 12 mm; zone of inhibition at 1000 µg/mL [9]: > 12 mm; MIC [14]: 0.78 µg/mL (≈ 0.844 µM); MIC [15]: 0.78 µg/mL (≈ 0.844 µM); MIC [27]: 6.25 µg/mL (≈ 6.76 µM); MIC [28]: 12.5 µg/mL (≈ 13.5 µM); zone of inhibition at 1000 µg/mL [25]: 7 mm |
| CN[C@@H]1[C@H](O[C@H]2[C@H](O[C@H]3[C@H](O)[C@@H](O)[C@H](N=C(N)N)[C@@H](O)[C@@H]3N=C(N)N)O[C@@H](C)[C@]2(O)C=O)O[C@@H](CO)[C@H](O)[C@H]1O [STREPTOMYCIN] | – | – | – | – | – | – | – | – | – | – | – | – | – | – | – | – | – | – | – | – | MIC [12]: 3.12 µg/mL (≈ 5.36 µM); MIC [13]: 3.12 µg/mL (≈ 5.36 µM) |
| C=C(C)[C@@H]1CC[C@@]23C[C@@H]4[C@@H](C[C@H]2[C@]1(C)CCCO)[C@@]4(C)C3 | inactive | 1 | 1 | inactive | inactive | – | – | inactive | inactive | – | – | 3 | 3 | inactive | inactive | 1 | 1 | inactive | inactive | 1 | inhibition zone (IZ) [6]: inactive; inhibition zone (IZ) [7]: inactive; inhibition zone (IZ) [10]: inactive; inhibition zone (IZ) [11]: inactive; inhibition zone (IZ) [21]: inactive; inhibition zone (IZ) [25]: inactive |
| C[C@@H]1CC[C@@]2(C)C(CO)=CCC[C@@H]2[C@@]1(C)CCc1ccoc1 [HARDWICKIOL] | – | 3 | 7 | inactive | inactive | 7 | 3 | inactive | inactive | 3 | 1 | 3 | 3 | inactive | inactive | 3 | 7 | inactive | inactive | 7 | zone of inhibition at 1000 µg/mL [1]: 3 mm; zone of inhibition at 1000 µg/mL [21]: 3 mm; zone of inhibition at 1000 µg/mL [25]: 3 mm |
| C=C(C)[C@@H]1CC[C@@]23C[C@@H]4[C@@H](C[C@H]2[C@]1(C)CCC(=O)O)[C@@]4(C)C3 | inactive | 3 | 3 | inactive | inactive | 3 | 1 | – | – | 1 | – | > 12 | 7 | inactive | inactive | 7 | 7 | inactive | inactive | 7 | zone of inhibition at 1000 µg/mL [8]: 3 mm; zone of inhibition at 1000 µg/mL [9]: 1 mm; inhibition zone (IZ) [11]: inactive; MIC [12]: 25 µg/mL (≈ 82.7 µM); MIC [13]: 25 µg/mL (≈ 82.7 µM); MIC [27]: 100 µg/mL (≈ 331 µM); MIC [28]: 100 µg/mL (≈ 331 µM); zone of inhibition at 1000 µg/mL [21]: 7 mm; inhibition zone (IZ) [25]: inactive |

Source: ChEMBL document CHEMBL1150203, “Antimicrobial diterpenes of Croton sonderianus, 1. Hardwickic and 3,4-secotrachylobanoic acids” (1991)
